Results from ChEMBL document CHEMBL3425405, “Discovery of Small Molecules for Up-Regulating the Translation of Antiamyloidogenic Secretase, a Disintegrin and Metalloproteinase 10 (ADAM10), by Binding to the G-Quadruplex-Forming Sequence in the 5' Untranslated Region (UTR) of Its mRNA” (J Med Chem, 2015).
Calls of active or inactive are those of the source. No cut-off for these calls is given here.

What was measured:
[1] = Binding affinity to 5'-end biotinylated ADAM10 A10-RNA QGRS (unknown origin) by surface plasmon resonance assay method
Summary of the method: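 SPR with 5′-biotinylated A10-RNA-Wt or A10-RNA-Mut immobilized on a neutravidin chip in running buffer (50 mM Tris-HCl pH 7.5, 100 mM KCl). Ligand serial dilutions in running buffer injected at 20 μL/min for association, then dissociation. Chip regenerated with 50 mM NaOH between runs.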

[2] = Toxicity against APP expressing HEK cells assessed as reduction in cell viability after 48 hrs by MTT assay; type: cell-based, HEK293; settings: human
[3] = Toxicity against human HeLa cells assessed as reduction in cell viability after 24 hrs by MTT assay; type: cell-based
[4] = Effect on secondary structure of ADAM10 A10-RNA QGRS (unknown origin) by CD spectroscopy
[5] = system: HeLa; assay: Toxicity against human HeLa cells assessed as effect on cell number at 0.5 to 2.5 uM after 24 hrs; type: cell-based
Summary of the method: (§1)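 HeLa cells inspected for cell number and morphology before the luciferase read-out, after reporter-plasmid transfection and 24 h exposure to 0, 0.5, 1 or 2.5 μM compound.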

[6] = system: HeLa; assay: Toxicity against human HeLa cells assessed as effect on cell morphology at 0.5 to 2.5 uM after 24 hrs; type: cell-based; summary of the method: as §1
[7] = system: HeLa; assay: Binding affinity to ADAM10 A10-RNA QGRS (unknown origin) transfected in human HeLa cells assessed as increase in ADAM10 translation efficiency at 0.5 uM after 24 hrs by Renilla/firefly dual luciferase reporter assay; type: cell-based
Summary of the method: (§2)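 HeLa cells transfected with 0.8 μg A10-Wt, A10-Mut or A10-Del plasmid (G-quadruplex motif upstream of Renilla in psiCHECK-2). Screening: 24 h at a single 2 μM concentration. Follow-up: plasmid for 12 h, then 0, 0.5, 1 or 2.5 μM for 24 h. Renilla normalized to firefly, relative to untreated control; mean ± SD of three independent measurements.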

[8] = system: HeLa; assay: Binding affinity to ADAM10 A10-RNA QGRS (unknown origin) transfected in human HeLa cells assessed as increase in ADAM10 translation efficiency at 1 uM after 24 hrs by Renilla/firefly dual luciferase reporter assay; type: cell-based; summary of the method: as §2
[9] = system: HeLa; assay: Binding affinity to ADAM10 5'-UTR mutant RNA QGRS (unknown origin) transfected in human HeLa cells assessed as increase in ADAM10 translation efficiency at 0.5 uM after 24 hrs by Renilla/firefly dual luciferase reporter assay; type: cell-based
Summary of the method: (§3)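 HeLa cells transfected with 0.8 μg 5′UTR-Wt or 5′UTR-Mut dual-luciferase plasmid. After 12 h, incubated 24 h with 0, 0.5, 1 or 2.5 μM compound. Renilla luciferase normalized to firefly and expressed relative to the ligand-free control; mean ± SD of three independent experiments, each in triplicate.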

[10] = system: HeLa; assay: Binding affinity to VEGF RNA QGRS (unknown origin) transfected in human HeLa cells assessed as increase in ADAM10 translation efficiency at 2.5 uM after 24 hrs by Renilla/firefly dual luciferase reporter assay; type: cell-based
Summary of the method: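 HeLa cells carrying luciferase reporter plasmids with the N-Ras, Bcl-2 or VEGF 5′-UTR quadruplex (or its mutant) treated with compound up to 2.5 μM for 24 h. Renilla/firefly luciferase activity then measured.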

[11] = system: HeLa; assay: Binding affinity to ADAM10 5'-UTR RNA QGRS (unknown origin) transfected in human HeLa cells assessed as increase in luciferase mRNA expression at 0.5 to 2.5 uM after 24 hrs by RT-PCR method; type: cell-based
[12] = system: HeLa; assay: Binding affinity to ADAM10 5'-UTR RNA QGRS (unknown origin) transfected in human HeLa cells assessed as increase in ADAM10 translation efficiency at 0.5 uM after 24 hrs by Renilla/firefly dual luciferase reporter assay; type: cell-based; summary of the method: as §3
[13] = system: HeLa; assay: Binding affinity to ADAM10 5'-UTR RNA QGRS (unknown origin) transfected in human HeLa cells assessed as increase in ADAM10 translation efficiency at 2.5 uM after 24 hrs by Renilla/firefly dual luciferase reporter assay; type: cell-based; summary of the method: as §3
[14] = system: HeLa; assay: Binding affinity to ADAM10 5'-UTR mutant RNA QGRS (unknown origin) transfected in human HeLa cells assessed as increase in ADAM10 translation efficiency at 2.5 uM after 24 hrs by Renilla/firefly dual luciferase reporter assay; type: cell-based; summary of the method: as §3
[15] = system: HeLa; assay: Binding affinity to ADAM10 5'-UTR mutant RNA QGRS (unknown origin) transfected in human HeLa cells assessed as increase in luciferase mRNA expression at 0.5 to 2.5 uM after 24 hrs by RT-PCR method; type: cell-based
[16] = system: HEK-APP; assay: Binding affinity to ADAM10 A10-RNA QGRS (unknown origin) transfected in HEK-APP cells assessed as increase in ADAM10 protein expression at 0.5 uM after 48 hrs by Western blotting method; type: cell-based
Summary of the method: (§4)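 HEK-APP cells (DMEM, 10% FBS, 2 mM glutamine, 0.2 mg/mL G418) treated with 0, 0.5, 0.75, 1 or 1.5 μM compound for 48 h. Lysates in Tris/NaCl/EDTA/1% Triton buffer immunoblotted for ADAM10, APP and β-actin; conditioned medium blotted for sAPPα. Signal by densitometry, normalized to β-actin, relative to blank control; mean ± SD, three independent experiments.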

[17] = system: HEK-APP; assay: Binding affinity to ADAM10 A10-RNA QGRS (unknown origin) transfected in HEK-APP cells assessed as increase in ADAM10 protein expression at 0.75 uM after 48 hrs by Western blotting method; type: cell-based; summary of the method: as §4
[18] = system: HEK-APP; assay: Binding affinity to ADAM10 A10-RNA QGRS (unknown origin) transfected in HEK-APP cells assessed as increase in ADAM10 protein expression at 1 uM after 48 hrs by Western blotting method; type: cell-based; summary of the method: as §4
[19] = Drug accumulation in cytoplasm of APP expressing HEK cells at 2 uM after 2 hrs by confocal microscopy; type: ADME, cell-based; settings: human, hek293, 2 h
[20] = system: HEK-APP; assay: Binding affinity to ADAM10 A10-RNA QGRS (unknown origin) transfected in HEK-APP cells assessed as increase in sAPPalpha level at 1.5 uM after 48 hrs by Western blotting method; type: cell-based; summary of the method: as §4
[21] = system: HEK293; assay: Reduction in Abeta40 protein production in APP expressing HEK cells at 0.75 uM after 48 hrs by ELISA method; type: functional, Homo sapiens; set-up: scale not given: the % may be the effect or the level left
Summary of the method: (§5)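 HEK-APP cells treated 48 h with increasing compound concentrations (0.75, 1, 1.5 μM). Secreted Aβ40 in equal amounts of conditioned medium quantified by sandwich ELISA. Values expressed relative to blank control; mean ± SD of three independent experiments.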

[22] = system: HEK293; assay: Reduction in Abeta40 protein production in APP expressing HEK cells at 1 uM after 48 hrs by ELISA method; type: functional, Homo sapiens; set-up: scale not given: the % may be the effect or the level left; summary of the method: as §5
[23] = Binding affinity to ADAM10 A10-mutant RNA QGRS (unknown origin) by surface plasmon resonance method
[24] = Selectivity index, ratio of affinity to N-Ras RNA QGRS (unknown origin) to ADAM10 A10-Wt RNA QGRS (unknown origin) by Renilla/firefly dual luciferase reporter assay

Kd [1]: 6.1 µM | Activity [4]: inactive | Drug uptake [19]: Active | Kd [23]: 700000 µM | Selectivity Index [24]: 3
SMILES: CCn1c2ccccc2c2cc(/C=C/c3cc(N4CCN(C)CC4)c4ccccc4[n+]3C)ccc21.[I-]
IC50 at 48 h [2]: 10.7 µM | IC50 at 24 h [3]: 20.9 µM | Activity [5]: Non-toxic | Activity [6]: Non-toxic | Activity [7]: 14.1% | Activity [8]: 46.9% | Activity [9]: inactive | Activity [10]: inactive | Activity [11]: inactive | Activity [12]: 9.7% | Activity [13]: 44.8% | Activity [14]: inactive | Activity [15]: inactive | Activity [16]: 20.2% | Activity [17]: 55.1% | Activity [18]: 76.8% | fold change (FC) [20]: 3.3 | Activity [21]: 7.7% | Activity [22]: 20.7%
